Experimental data published in ChEMBL document CHEMBL5338721, “Alkyl-substituted N-methylaryl-N'-aryl-4-aminobenzamides: A new series of small molecule inhibitors for Wip1 phosphatase” (Eur J Med Chem, 2022).
pIC50: −log10 of the molar value. Active and inactive are the calls of the source. No cut-off for these calls is given here.

Target: T1, Protein phosphatase 1D (Homo sapiens) (UniProt O15297)
T1 sequence (whole entry): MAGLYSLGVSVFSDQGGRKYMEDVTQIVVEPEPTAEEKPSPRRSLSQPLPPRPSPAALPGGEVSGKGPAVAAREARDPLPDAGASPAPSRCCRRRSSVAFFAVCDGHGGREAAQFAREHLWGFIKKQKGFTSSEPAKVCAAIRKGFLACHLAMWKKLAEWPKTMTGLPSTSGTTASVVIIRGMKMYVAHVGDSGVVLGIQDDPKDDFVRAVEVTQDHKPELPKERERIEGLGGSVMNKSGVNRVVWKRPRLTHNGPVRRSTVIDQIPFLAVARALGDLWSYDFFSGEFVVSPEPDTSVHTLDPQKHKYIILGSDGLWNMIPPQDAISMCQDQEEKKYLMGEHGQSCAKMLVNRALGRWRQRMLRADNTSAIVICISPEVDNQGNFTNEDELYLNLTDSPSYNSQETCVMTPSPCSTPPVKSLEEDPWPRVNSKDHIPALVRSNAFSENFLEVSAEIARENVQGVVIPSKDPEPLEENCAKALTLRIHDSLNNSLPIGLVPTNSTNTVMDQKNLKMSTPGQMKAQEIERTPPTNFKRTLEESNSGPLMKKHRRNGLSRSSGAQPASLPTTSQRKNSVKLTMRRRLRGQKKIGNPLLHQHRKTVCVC
Assay: Inhibition of recombinant human Wip1 (1 to 420 residues) using human ATM phosphopeptide (AFEEG-pS-QSTTIGY) as substrate at 100 uM incubated for 7 mins by Bio-mol green assay
How it was run: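 Purified recombinant Wip1 (1–420) incubated with compound and 100 μM ATM phosphopeptide for 7 min at 30 °C. Buffer: 50 mM Tris·HCl pH 7.5, EGTA, DTT, CHAPS, 0.1 mg/mL BSA, 30 mM MgCl₂. Phosphate measured by Biomol Green against a standard curve and normalized to no-inhibitor (100%) and no-enzyme (0%). Dose-response used 9–10 points, each in triplicate. IC50 from logistic fit (standard, or variable-slope giving a Hill coefficient).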

| inhibition | Compound |
| --- | --- |
| inactive | O=C(CC1CCCCC1)NCCCO |
| inactive | Nc1ccccc1CC1CCCCC1 |
| inactive | O=C(NCCCO)C1CCCCC1 |

Target: T1, Protein phosphatase 1D (Homo sapiens)
Assay: Inhibition of recombinant human Wip1 (1 to 420 residues) using human ATM phosphopeptide (AFEEG-pS-QSTTIGY) as substrate at 100 uM incubated for 7 mins by Bio-mol green assay relative to control
How it was run: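 Recombinant Wip1 (1–420) with 100 μM ATM phosphopeptide in 50 mM Tris·HCl pH 7.5 buffer with 30 mM MgCl₂, 7 min at 30 °C. Compound given at a single 100 μM concentration. Released phosphate quantified by Biomol Green with a phosphate standard curve. Percent inhibition taken from activity normalized to no-inhibitor (100%) and no-enzyme (0%) controls.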

| inhibition [%] | Compound |
| --- | --- |
| 4 | O=C(CCCCC1CCCCC1)NCCCO |
| 1 | O=C(CCCC1CCCCC1)NCCCO |
| 3 | Nc1ccccc1CCC1CCCCC1 |
| 88 | O=C(O)c1cccc(CNc2ccccc2CCC2CCCCC2)c1 |

Target: T2, Protein phosphatase 1D (Homo sapiens, UniProt O15297)
T2 sequence (O15297 whole entry): T1 sequence (whole entry)
Assay: Inhibition of recombinant human Wip1 (1 to 420 residues) using human ATM phosphopeptide (AFEEG-pS-QSTTIGY) as substrate incubated for 7 mins by Bio-mol green assay
How it was run: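 Released phosphate read by Biomol Green against phosphate standard curve; normalized to no-inhibitor (100%) and no-enzyme (0%). Screen at 100 μM; 9–10-point dose-response in triplicate, logistic fit for IC50 and Hill coefficient.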

| Compound | pIC50 |
| --- | --- |
| O=C(Nc1cccc(F)c1)c1cccc(CNc2ccc(C(=O)Nc3cccc(OP(=O)(O)O)c3)cc2CC2CCCCC2)c1 | 4.68 |
| O=C(Nc1cccc(OP(=O)(O)O)c1)c1ccc(NCc2cc3ccccc3o2)c(CC2CCCCC2)c1 | 4.67 |
| O=C(Nc1cccc(OP(=O)(O)O)c1)c1ccc(NCc2cccc(F)c2)c(CC2CCCCC2)c1 | 4.55 |
| O=C(Nc1ccc2c(c1)OCO2)c1cccc(CNc2ccc(C(=O)Nc3cccc(OP(=O)(O)O)c3)cc2CC2CCCCC2)c1 | 4.45 |
| O=C(Nc1ccc(OP(=O)(O)O)cc1)c1ccc(NCc2ccc(F)cc2)c(CC2CCCCC2)c1 | 4.54 |
| COc1ccc(CNc2ccc(C(=O)Nc3cccc(OP(=O)(O)O)c3)cc2CC2CCCCC2)cc1 | 4.43 |
| O=C(Nc1cccc(OP(=O)(O)O)c1)c1ccc(NCc2ccc(-c3ccc(Cl)cc3)cc2)c(CC2CCCCC2)c1 | 3.48 |
| O=C(Nc1cccc(OP(=O)(O)O)c1)c1ccc(NCc2cccnc2)c(CC2CCCCC2)c1 | 3.98 |
| O=C(Nc1cccc(OP(=O)(O)O)c1)c1ccc(NCc2ccc(F)cc2)c(CC2CCCCC2)c1 | 4.55 |
| Nc1ccc(C(=O)Nc2cccc(OP(=O)(O)O)c2)cc1CC1CCCCC1 | 3.48 |
| O=C(NCCc1ccc(OP(=O)(O)O)cc1)c1ccc(NC(=O)c2ccc(F)cc2)c(CC2CCCCC2)c1 | 4.44 |
| O=C(Nc1cccc(Cl)c1)c1cccc(CNc2ccc(C(=O)Nc3cccc(OP(=O)(O)O)c3)cc2CC2CCCCC2)c1 | 5.42 |
| O=C(O)c1cccc(CNc2ccccc2CC2CCCCC2)c1 | 4.13 |
| O=C(Nc1cccc(Cl)c1)c1ccc(CNc2ccc(C(=O)Nc3cccc(OP(=O)(O)O)c3)cc2CC2CCCCC2)cc1 | 4.95 |
| COc1cccc(CNc2ccc(C(=O)Nc3cccc(OP(=O)(O)O)c3)cc2CC2CCCCC2)c1 | 3.86 |
| O=C(Nc1cccc(Cl)c1)c1cccc(C(=O)Nc2ccc(C(=O)Nc3cccc(OP(=O)(O)O)c3)cc2CC2CCCCC2)c1 | 5.14 |
| O=C(Nc1cccc(Cl)c1)c1cccc(CNc2ccc(C(=O)Nc3cccc(OP(=O)(O)O)c3)cc2CCC2CCCCC2)c1 | 4.49 |
| O=C(Nc1cccc(OP(=O)(O)O)c1)c1ccc(NCc2ccc3ccccc3c2)c(CC2CCCCC2)c1 | 3.56 |
| O=C(Nc1cccc(OP(=O)(O)O)c1)c1ccc(NCc2ccc(-c3cccc(F)c3)cc2)c(CC2CCCCC2)c1 | 4.52 |
| O=C(Nc1cccc(OP(=O)(O)O)c1)c1ccc(NCCCc2ccccc2)c(CC2CCCCC2)c1 | 3.98 |
| O=C(Nc1cccc(OP(=O)(O)O)c1)c1ccc(NCc2ccc(F)cc2)c(Cc2ccccc2)c1 | 4.20 |
| O=C(Nc1cccc(Cl)c1)c1cccc(CNc2ccc(C(=O)Nc3cccc(O)c3)cc2CCC2CCCCC2)c1 | 2.80 |
| O=C(Nc1cccc(OP(=O)(O)O)c1)c1ccc(NC(=O)c2cccc(CNc3cccc(Cl)c3)c2)c(CC2CCCCC2)c1 | 5.14 |
| O=C(Nc1cccc(OP(=O)(O)O)c1)c1ccc(NCc2ccc(-c3cccc(Cl)c3)cc2)c(CC2CCCCC2)c1 | 4.32 |
| O=C(Nc1cccc(OP(=O)(O)O)c1)c1ccc(NCc2ccc(F)cc2)cc1 | 3.17 |
| O=C(Nc1cccc(Cl)c1)c1cccc(CNc2ccc(C(=O)Nc3cccc(OP(=O)(O)O)c3)cc2C2CC3CCC2C3)c1 (stereo not given) | 4.61 |
| CCCCC(CCCC)CNc1ccc(C(=O)Nc2cccc(OP(=O)(O)O)c2)cc1CC1CCCCC1 | 3.29 |
| COc1cc(OC)cc(-c2ccc(CNc3ccc(C(=O)Nc4cccc(OP(=O)(O)O)c4)cc3CC3CCCCC3)cc2)c1 | 4.74 |
| COC(=O)c1ccc(NCc2cccc(C(=O)O)c2)c(CC2CCCCC2)c1 | 4.27 |
| COC(=O)c1ccc(NCc2cccc(C(=O)O)c2)c(CCC2CCCCC2)c1 | 4.32 |

Target: T3, Protein phosphatase 1A (Homo sapiens) (UniProt P35813)
T3 sequence (whole entry): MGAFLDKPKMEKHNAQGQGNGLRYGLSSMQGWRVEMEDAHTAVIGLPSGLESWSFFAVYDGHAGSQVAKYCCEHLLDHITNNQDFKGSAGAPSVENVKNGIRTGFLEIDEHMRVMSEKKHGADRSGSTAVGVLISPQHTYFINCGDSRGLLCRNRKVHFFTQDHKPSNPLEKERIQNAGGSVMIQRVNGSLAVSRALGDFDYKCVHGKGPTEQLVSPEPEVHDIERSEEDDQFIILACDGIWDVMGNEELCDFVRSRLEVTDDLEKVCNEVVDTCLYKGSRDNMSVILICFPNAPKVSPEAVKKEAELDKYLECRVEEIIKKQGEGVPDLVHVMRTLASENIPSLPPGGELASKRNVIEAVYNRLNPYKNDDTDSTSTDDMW
Assay: Inhibition of PPM1A (unknown origin) using human p38alpha phosphopeptide as substrate upto 100 uM incubated for 7 mins by Biomol green assay
How it was run: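 Substrate: 100 μM p38α (175–185, 180pT) phosphopeptide, mixed with compound or DMSO, then 8 nM PPM1A added. Buffer: 50 mM Tris·HCl pH 7.5, 0.1 mM EGTA, 1 mM DTT, 1 mM CHAPS, 0.1 mg/mL BSA, 30 mM MgCl₂. Incubation: 7 min at 30 °C. Stopped with Biomol Green, 20 min colour development at room temperature. Released phosphate read at 620 nm against a phosphate standard curve. Compounds tested up to 100 μM.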

| Compound | inhibition |
| --- | --- |
| O=C(Nc1cccc(Cl)c1)c1cccc(CNc2ccc(C(=O)Nc3cccc(OP(=O)(O)O)c3)cc2CC2CCCCC2)c1 | inactive |
| O=C(Nc1cccc(Cl)c1)c1cccc(C(=O)Nc2ccc(C(=O)Nc3cccc(OP(=O)(O)O)c3)cc2CC2CCCCC2)c1 | inactive |
| O=C(Nc1cccc(OP(=O)(O)O)c1)c1ccc(NC(=O)c2cccc(CNc3cccc(Cl)c3)c2)c(CC2CCCCC2)c1 | inactive |
